Experiments:
[1] = test system: Human poliovirus 1 strain Sabin; test: Antiviral activity against Poliovirus 1 strain Sabin ATCC VR-1562 infected in Vero 76 cells after 2 days by plaque reduction assays; assay type: functional, organism-based; conditions: Enterovirus C, ATCC VR-1562, Vero 76, 48 h
[2] = Antiviral activity against Human respiratory syncytial virus A2 ATCC VR-1540 infected in Vero 76 cells after 5 days by plaque reduction assays; assay type: functional, cell-based; conditions: ATCC VR-1540, Vero 76, 120 h
[3] = Half life in pH 7.4 buffered solution; assay type: physicochemical
Outline: (§1)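 Compound kept at 37 °C in pH 7.4 phosphate buffer (chemical) or plasma (enzymatic), sampled hourly. Plasma aliquots extracted with acetonitrile (1:2) and centrifuged 1000 g for 10 min. Supernatant or buffer analysed by reversed-phase HPLC, methanol/water 80:20, detection at 250 nm. Pseudo-first-order t½ taken from the slope of log remaining compound versus time.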

[4] = Cytotoxicity against mock-infected human MT4 cells assessed as reduction in proliferation after 96 hrs by MTT method; assay type: cell-based
Outline: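 Exponentially growing MT-4 cells seeded at 1 × 10⁵ cells/mL in RPMI-1640 with 10% FBS, penicillin and streptomycin. Held 96 h at 37 °C, 5% CO₂ with or without serial compound dilutions; viability by MTT. Compounds dissolved in DMSO at 100 mM stock, then diluted in medium. CC50 by linear regression.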

[5] = Half life in plasma (unknown origin); assay type: ADME, cell-free; conditions: unidentified; outline: as §1
[6] = test system: Vesicular stomatitis Indiana virus; test: Antiviral activity against Vesicular stomatitis Indiana virus ATCC VR 158 infected in Vero 76 cells after 2 days by plaque reduction assays; assay type: functional, organism-based; conditions: ATCC VR 158, Vero 76, 48 h
[7] = Antiviral activity against Simian virus 12 3651 (ATCC VR- 214) infected in BHK21 cells assessed as protection from virus-induced cytopathogenicity after 3 to 4 days by MTT method; assay type: functional, cell-based; conditions: BHK-21
Outline: (§2)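 Confluent monolayers grown overnight (BHK-21 at 5×10⁴ cells/well for YFV and Reo-1; MDBK at 3×10⁴ cells/well for BVDV). Infection at m.o.i. 0.01 for 2 h in maintenance MEM-Earle with 0.5% inactivated FBS, then serial compound dilutions added. Viability read by MTT after 3–4 days at 37 °C. EC50 taken from linear regression against untreated controls.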

[8] = test system: Yellow fever virus; test: Antiviral activity against Yellow fever virus 17D Stamaril Pasteur J07B01 infected in BHK21 cells assessed as protection from virus-induced cytopathogenicity after 3 to 4 days by MTT method; assay type: functional, cell-based; conditions: Stamaril Pasteur J07B01, BHK-21; outline: as §2
[9] = Antiviral activity against Vaccinia virus Lister ATCC VR-1549 infected in Vero 76 cells after 3 days by plaque reduction assays; assay type: functional, cell-based; conditions: ATCC VR-1549, Vero 76, 72 h
[10] = Cytotoxicity against mock-infected hamster BHK21 cells assessed as reduction in proliferation after 72 hrs by MTT method; assay type: cell-based, Mesocricetus auratus, BHK-21
Outline: (§3)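 MDBK and BHK cells seeded at 6 × 10⁵ and 1 × 10⁶ cells/mL respectively. Medium was MEM-Earle with L-glutamine, 1 mM pyruvate and kanamycin, plus 10% horse serum (MDBK) or 10% FBS (BHK). Cells exposed to serial compound dilutions at 37 °C, 5% CO₂; MTT viability read at 72 h. CC50 by linear regression versus untreated controls.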

[11] = Ratio of Cidofovir EC50 to compound EC50 for Vaccinia virus Lister ATCC VR-1549 infected in Vero 76 cells after 3 days by plaque reduction assays; assay type: functional
[12] = test system: Human alphaherpesvirus 1; test: Antiviral activity against Human herpesvirus 1 strain KOS ATCC VR- 1493 infected in Vero 76 cells after 3 days by plaque reduction assays; assay type: functional, organism-based; conditions: Human alphaherpesvirus 1, KOS ATCC VR1493, Vero 76, 72 h
[13] = test system: Coxsackievirus B5; test: Antiviral activity against Coxsackievirus B5 Faulkner (ATCC VR-185) infected in Vero 76 cells after 3 days by plaque reduction assays; assay type: functional, organism-based; conditions: Enterovirus B, Vero 76, 72 h
[14] = Cytotoxicity against mock-infected bovine MDBK cells assessed as reduction in proliferation after 72 hrs by MTT method; assay type: cell-based, Bos taurus; conditions: cattle; outline: as §3
[15] = Cytotoxicity against mock-infected African green monkey Vero 76 cells assessed as reduction in proliferation after 48 to 96 hrs by MTT method; assay type: cell-based; conditions: chlorocebus sabaeus, Vero 76 cells (mock-infected)
Outline: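 Vero-76 cells seeded at 4 × 10⁵ cells/mL in D-MEM with L-glutamine, kanamycin and 10% FBS. Incubated at 37 °C, 5% CO₂, with or without serial dilutions of compound; viability read by MTT after 48–96 h. Run in parallel with antiviral assays. CC50 obtained by linear regression of % of untreated control.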

[16] = Antiviral activity against Bovine viral diarrhea virus 1-NADL ATCC VR-534 infected in MDBK cells assessed as protection from virus-induced cytopathogenicity after 3 to 4 days by MTT method; assay type: functional, cell-based; conditions: Bovine viral diarrhea virus isolates and strains, ATCC VR-534, MDBK; outline: as §2
[17] = test system: Human immunodeficiency virus 1; test: Antiviral activity against HIV-13B infected in MT4 cells assessed as protection from virus-induced cytopathogenicity after 4 days by MTT method; assay type: functional, organism-based; conditions: Human immunodeficiency virus 1, 3B, MT4, 96 h
Outline: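 HIV-1 IIIB, taken from persistently infected H9/IIIB supernatant. MT-4 cells (1×10⁴/well) in RPMI with serial compound dilutions, infected with 100 CCID50 (m.o.i. 0.01). Viability by MTT after 4 days at 37 °C. EC50 = 50% protection from cytopathogenicity, by linear regression against untreated controls. Compounds kept as 100 mM DMSO stocks, diluted in medium.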

Structure (SMILES): N#Cc1ccc(-c2nc3cc(Br)cnc3[nH]2)cc1
- EC50 [1]: > 73 µM
- EC50 [2]: > 73 µM
- half-life [3]: > 4 h
- CC50 at 96 h [4]: 53 µM
- half-life [5]: 2 h
- EC50 [6]: > 73 µM
- EC50 [7]: > 100 µM
- EC50 [8]: > 100 µM
- EC50 [9]: 2 µM
- CC50 at 72 h [10]: > 100 µM
- Ratio EC50 [11]: 10
- EC50 [12]: 15 µM
- EC50 [13]: > 73 µM
- CC50 at 72 h [14]: > 100 µM
- CC50 [15]: 73 µM
- EC50 [16]: > 100 µM

Structure (SMILES): Nc1c(/N=C/c2ccc(C(F)(F)F)cc2)cc2cccnc2c1Cl
- EC50 [1]: 57 µM
- EC50 [2]: 12 µM
- CC50 at 96 h [4]: 49 µM
- EC50 [6]: > 90 µM
- EC50 [7]: > 25 µM
- EC50 [8]: > 25 µM
- EC50 [17]: > 100 µM
- EC50 [9]: > 90 µM
- CC50 at 72 h [10]: > 25 µM
- EC50 [12]: > 100 µM
- EC50 [13]: 29 µM
- CC50 at 72 h [14]: > 100 µM
- CC50 [15]: 90 µM
- EC50 [16]: 14 µM
